From BindingDB's records for doi:10.1021/jm0300274 (The University of Georgia, 2003)

System: HIV-1 (antiviral activity in human PBM cells)
Assay: Anti-HIV-1 activity determined in human peripheral blood mononuclear PBM cells, expressed as EC50
How it was run: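 PHA-stimulated (2-3 days) human PBM cells from healthy seronegative donors were infected with HIV-1 LAI for 1 h in bulk, then placed into 10-fold serial compound dilutions. Medium contained IL-2 and DEAE-dextran. After 5 days at 37 °C, supernatant virus was pelleted and RT activity measured. EC50 was taken from the concentration-response curve by the median effect method.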

SMILES	EC50 [µM]
Nc1nc2c(ncn2[C@H]2CC(F)(F)[C@H](CO)O2)c(=O)[nH]1	> 100
O=c1ccn([C@@H]2CC(F)(F)[C@H](CO)O2)c(=O)[nH]1	> 100
Nc1ccn([C@@H]2CC(F)(F)[C@H](CO)O2)c(=O)n1	11.5
Cc1cn([C@@H]2CC(F)(F)[C@H](CO)O2)c(=O)[nH]c1=O	> 100
O=c1[nH]cnc2c1ncn2[C@@H]1CC(F)(F)[C@H](CO)O1	> 100
O=c1ccn([C@H]2CC(F)(F)[C@H](CO)O2)c(=O)[nH]1	> 100
Cc1cn([C@H]2CC(F)(F)[C@H](CO)O2)c(=O)[nH]c1=O	> 100
Nc1nc(=O)n([C@@H]2CC(F)(F)[C@H](CO)O2)cc1F	8.8
Nc1nc2c(ncn2[C@@H]2CC(F)(F)[C@H](CO)O2)c(=O)[nH]1	> 100
Nc1ncnc2c1ncn2[C@H]1CC(F)(F)[C@H](CO)O1	> 100
Nc1ccn([C@H]2CC(F)(F)[C@H](CO)O2)c(=O)n1	> 100
O=c1[nH]cnc2c1ncn2[C@H]1CC(F)(F)[C@H](CO)O1	> 100
Nc1ncnc2c1ncn2[C@@H]1CC(F)(F)[C@H](CO)O1	> 100
Nc1nc(=O)n([C@H]2CC(F)(F)[C@H](CO)O2)cc1F	> 100
Cc1cn([C@H]2C=C(F)[C@H](CO)O2)c(=O)[nH]c1=O	> 100
Nc1nc2c(ncn2[C@@H]2C=C(F)[C@H](CO)O2)c(=O)[nH]1	38.5
O=c1[nH]cnc2c1ncn2[C@H]1C=C(F)[C@@H](CO)O1	> 100
Nc1ncnc2c1ncn2[C@@H]1C=C(F)[C@H](CO)O1	> 100
Nc1ncnc2c1ncn2[C@H]1C=C(F)[C@H](CO)O1	> 100
Cc1cn([C@@H]2C=C(F)[C@H](CO)O2)c(=O)[nH]c1=O	> 100
Nc1nc2c(ncn2[C@H]2C=C(F)[C@H](CO)O2)c(=O)[nH]1	> 100
